Test results from ChEMBL document CHEMBL2086326, “Biological activity evaluation and structure-activity relationships analysis of ferulic acid and caffeic acid derivatives for anticancer” (Bioorg Med Chem Lett, 2012).

Columns and labels:
Assay type in all cases: functional, cell-based
A549 = assay: Cytotoxicity against human A549 cells after 72 hrs by alamar blue assay; conditions: A549, 72 h
Procedure, shortened: (§1)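 Cells seeded at 800–1000 per well (20–25 cells/µL) and left overnight to attach. Compounds were diluted serially from 10 mM DMSO stocks and tested at 8 final concentrations, 50 to 0.39 µM, in triplicate for 72 h. Vehicle control was 0.5% DMSO. Alamar blue was added to 10% final and fluorescence read after 4 h (ex 530, em 560 nm). Viability was expressed as percent of vehicle, and IC50 taken as 50% kill versus control.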

NCI-H157 = assay: Cytotoxicity against human NCI-H157 cells after 72 hrs by alamar blue assay; conditions: NCI-H157, 72 h; procedure, shortened: as §1
NCI-H460 = assay: Cytotoxicity against human H460 cells after 72 hrs by alamar blue assay; conditions: NCI-H460, 72 h; procedure, shortened: as §1
NCI-H1792 = assay: Cytotoxicity against human NCI-H1792 cells after 72 hrs by alamar blue assay; conditions: NCI-H1792, 72 h; procedure, shortened: as §1
[1] = Cytotoxicity against human H266 cells after 72 hrs by alamar blue assay; conditions: H266, 72 h; procedure, shortened: as §1
HOP-62 = assay: Cytotoxicity against human HOP62 cells after 72 hrs by alamar blue assay; conditions: HOP-62, 72 h; procedure, shortened: as §1
NCI-H1299 = assay: Cytotoxicity against human NCI-H1299 cells after 72 hrs by alamar blue assay; conditions: NCI-H1299, 72 h; procedure, shortened: as §1
[2] = Cytotoxicity against human 292G cells after 72 hrs by alamar blue assay; procedure, shortened: as §1
Calu-1 = assay: Cytotoxicity against human Calu1 cells after 72 hrs by alamar blue assay; conditions: Calu-1, 72 h; procedure, shortened: as §1
LOX IMVI = assay: Cytotoxicity against human LOXIMVI cells after 72 hrs by alamar blue assay; procedure, shortened: as §1
M14 = assay: Cytotoxicity against human M14 cells after 72 hrs by alamar blue assay; conditions: M14, 72 h; procedure, shortened: as §1
HeLa = assay: Cytotoxicity against human HeLa cells after 72 hrs by alamar blue assay; procedure, shortened: as §1
[3] = Cytotoxicity against human M4E cells after 72 hrs by alamar blue assay; procedure, shortened: as §1
[4] = Cytotoxicity against human SKBR cells after 72 hrs by alamar blue assay; procedure, shortened: as §1

| Compound | IC50 (A549) [µM] | IC50 (NCI-H157) [µM] | IC50 (NCI-H460) [µM] | IC50 (NCI-H1792) [µM] | IC50 [1] [µM] | IC50 (HOP-62) [µM] | IC50 (NCI-H1299) [µM] | IC50 [2] [µM] | IC50 (Calu-1) [µM] | IC50 (LOX IMVI) [µM] | IC50 (M14) [µM] | IC50 (HeLa) [µM] | IC50 [3] [µM] | IC50 [4] [µM] |
| --- | --- | --- | --- | --- | --- | --- | --- | --- | --- | --- | --- | --- | --- | --- |
| CCCCCOC(=O)/C=C/c1ccc(O)c(OC)c1 | > 50 | > 50 | > 50 | > 50 | > 50 | > 50 | > 50 | > 50 | > 50 | > 50 | > 50 | > 50 | > 50 | > 50 |
| CCCCCOC(=O)/C=C/c1ccc(O)c(O)c1 | 5.75 | 2.28 | 1.91 | 6.35 | 7.24 | 5.11 | 4.69 | 7.73 | 8.57 | 3.38 | 7.48 | 2.02 | 6.8 | 2.96 |
| COc1cc(/C=C/C(=O)OCCOc2no[n+]([O-])c2S(=O)(=O)c2ccccc2)ccc1O | > 50 | > 50 | > 50 | > 50 | > 50 | > 50 | > 50 | > 50 | > 50 | > 50 | > 50 | > 50 | > 50 | > 50 |
| O=C(/C=C/c1ccc(O)c(O)c1)OCCCO[N+](=O)[O-] | 10.8 | 4.34 | 3.31 | 18.1 | > 50 | 10 | 8.03 | 13.5 | 10.7 | 18.9 | 24.8 | 3.11 | 20 | 5.77 |
| COc1cc(/C=C/C(=O)Oc2cccc(OCc3c(-c4ccccc4)no[n+]3[O-])c2)ccc1O | 0.72 | 24.7 | 11.6 | > 50 | > 50 | > 50 | > 50 | > 50 | > 50 | 49.4 | > 50 | > 50 | 44.6 | 14.2 |
| CCCCOC(=O)/C=C/c1ccc(O)c(OC)c1 | 8.23 | 9.03 | 19.4 | 15 | 18.3 | 14.9 | 8.23 | 22.9 | 17.2 | 19.3 | 18.1 | 10.3 | 15 | 13.2 |
| COc1cc(/C=C/C(=O)OCCCCO[N+](=O)[O-])ccc1O | 8.82 | 12.9 | 19.5 | 20.8 | 24.8 | 13.1 | 4.51 | 28.4 | 30.1 | 20.4 | 32.5 | 6.35 | 20.3 | 8.92 |
| COc1cc(/C=C/C(=O)OCCCCCO[N+](=O)[O-])ccc1OCCCCCO[N+](=O)[O-] | > 50 | > 50 | > 50 | > 50 | > 50 | > 50 | > 50 | > 50 | > 50 | > 50 | > 50 | > 50 | > 50 | > 50 |
| O=C(/C=C/c1ccc(OCCCCO[N+](=O)[O-])c(O)c1)OCCCCO[N+](=O)[O-] | 0.41 | > 50 | > 50 | > 50 | > 50 | > 50 | > 50 | > 50 | > 50 | > 50 | > 50 | 3.93 | > 50 | 3.23 |
| O=C(/C=C/c1ccc(OCCCCCCO[N+](=O)[O-])c(O)c1)OCCCCCCO[N+](=O)[O-] | > 50 | > 50 | > 50 | > 50 | > 50 | > 50 | > 50 | > 50 | > 50 | > 50 | > 50 | 1.35 | > 50 | 39.7 |
| O=C(/C=C/c1ccc(OCCCO[N+](=O)[O-])c(O)c1)OCCCO[N+](=O)[O-] | 0.69 | 5.71 | 9.58 | 6.61 | > 50 | 10 | > 50 | 4.98 | 12.5 | 6.94 | 8.96 | > 50 | 14.1 | 4.81 |
| CC(C)COC(=O)/C=C/c1ccc(O)c(O)c1 | 13.6 | 8.55 | 16 | > 50 | > 50 | > 50 | 37.7 | 37.5 | > 50 | > 50 | > 50 | 4.7 | 36.8 | 16.2 |
| O=C(/C=C/c1ccc(O)c(O)c1)OC/C=C/CO[N+](=O)[O-] | 0.4 | 1.36 | 2.9 | 0.41 | 10.3 | 4.65 | 0.41 | 7.95 | 0.42 | 0.43 | 1.49 | 0.4 | 4.31 | 0.41 |
| COc1cc(/C=C/C(=O)OC/C=C/CO[N+](=O)[O-])ccc1O | 5.95 | 4.29 | 4.98 | 4.86 | 9.79 | 5.13 | 2.34 | 21.9 | 2.48 | 2.36 | 3.89 | 1 | 9.38 | 6.53 |
| COc1cc(/C=C/C(=O)OCC(C)C)ccc1O | 34.6 | 28.3 | > 50 | > 50 | 35.7 | > 50 | 38 | > 50 | > 50 | > 50 | > 50 | 28.7 | > 50 | 44.8 |
| COc1cc(/C=C/C(=O)OCCCCCCO[N+](=O)[O-])ccc1OCCCCCCO[N+](=O)[O-] | > 50 | > 50 | > 50 | > 50 | > 50 | > 50 | > 50 | > 50 | 27.8 | > 50 | > 50 | > 50 | > 50 | > 50 |
| COc1cc(/C=C/C(=O)OCCCCOc2no[n+]([O-])c2S(=O)(=O)c2ccccc2)ccc1O | 0.4 | 0.42 | 0.45 | 0.42 | 0.4 | 0.41 | 0.42 | 1.93 | 0.41 | 0.44 | 0.4 | 0.46 | 0.84 | 0.42 |
| O=C(/C=C/c1ccc(OCCCCCO[N+](=O)[O-])c(O)c1)OCCCCCO[N+](=O)[O-] | 0.45 | > 50 | > 50 | > 50 | > 50 | > 50 | > 50 | > 50 | > 50 | 7.23 | > 50 | 5.73 | > 50 | 2.71 |
| CCOC(=O)/C=C/c1ccc(O)c(OC)c1 [ETHYL FERULATE] | 12.5 | 32.3 | 29.1 | 25.6 | 28.1 | 26.8 | 36.8 | 32 | > 50 | > 50 | > 50 | 2.13 | 33.4 | 24.9 |
| CC(C)OC(=O)/C=C/c1ccc(O)c(O)c1 | > 50 | 11 | 10.5 | > 50 | > 50 | > 50 | 30.8 | > 50 | > 50 | > 50 | > 50 | 9.65 | > 50 | 31.5 |
| CCCCOC(=O)/C=C/c1ccc(O)c(O)c1 [BUTYL CAFFEATE] | 3.51 | 2.62 | 5.62 | 5.75 | 11.3 | 5.59 | 5.81 | 6.46 | 11.7 | 9.54 | 11.1 | 0.59 | 8.66 | 2.17 |
| COc1cc(/C=C/C(=O)OCc2c(-c3ccccc3)no[n+]2[O-])ccc1O | 2.06 | 4.53 | 7.03 | 11.1 | 13.4 | 8.66 | 12.9 | 16.5 | 22.9 | 13.8 | 14 | 7.82 | 3.37 | 4.98 |
